From PubChem
Only a selection was taken, and hits are over-represented in it overall.
697 NFkB inh = inhibitors of PMA/ionomycin-induced NF-kB reporter, 697 cells, primary screen, B-cell NF-kB inhibitor project, cell-based, luminescence, uHTS. inhibition, % at 4 µM. actives 0.33% (n = 330,000). 697 B-cell NF-kB luciferase reporter, 16 h; in the data active = inhibition above about 35%
UPR XBP1 act = activators of adaptive XBP1 UPR arm, primary screen, cell-based, CHO-XBP1 luciferase reporter, luminescence, uHTS | IRE1-XBP1 UPR activation; percent of tunicamycin response, DMSO as zero | activation, % at 20 µM | actives 0.33% (n = 330,000);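 active = versus positive control, 20 µM dose yields 30% or more activation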
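Material: CHO-XBP1 cells stably carrying IRE1-XBP1-driven luciferase reporter / Amount: 1000 cells per well / Compound: 20 µM, 1% DMSO / Times: 6 h treatment, 37 °C / Detection: luciferase luminescence / Measure: % activation of reporter signal versus tunicamycin and DMSO controls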
Jurkat NFkB inh = inhibitors of induced NF-kB luciferase reporter, primary screen, TCR NF-kB activation inhibitor project, cell-based, luminescence, uHTS; Jurkat, PMA/ionomycin-induced NF-kB luciferase reporter; inhibition, % at 4 µM; actives 0.53% (n = 330,000); AID 435003, 2010; in the data active = inhibition above about 50%
UPR CHOP act = activators of apoptotic CHOP UPR arm, primary screen, cell-based, CHO-CHOP luciferase reporter, luminescence, uHTS. UPR activation; percent of tunicamycin response over DMSO baseline. activation, % at 10 µM. actives 0.34% (n = 330,000). AID 449763, 2010;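 active = at 10 µM dose, activation of 40% or more, normalized to positive control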
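Dosing – one dose, 10 µM in 0.5% DMSO · System – CHO-CHOP cells, stable luciferase reporter of PERK-eIF2a-CHOP signalling · Input – 500 cells/well · Control set – tunicamycin 10 µg/mL final as positive, DMSO-only wells as negative · Timing – 6 h compound treatment, 37 °C · Measure – % activation vs tunicamycin · Technique – luminescence read with Steady-Glo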
CHOP inh = inhibitors of CHOP promoter induction, primary screen, cell-based, unfolded protein response, luciferase reporter; CHO-K1 CHOP-promoter luciferase, tunicamycin-induced, 15-18 h; actives 3.8% (n = 220,000); AID 2732, 2010; inhibition, % at 10 µM;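 active = compounds that reduced the stress-induced luciferase reporter signal by more than about 70% of percent inhibition, limit read from the data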
Numbers stand for hits.

How did N=c1ccn(Cc2ccc(Cl)cc2Cl)cc1 do in these assays?
697 NFkB inh: inactive; UPR XBP1 act: inactive; Jurkat NFkB inh: inactive; UPR CHOP act: inactive; CHOP inh: inactive

How did Cc1ccc(N2CC(C(=O)Nc3cccc(C(=O)NC4CC4)c3)CC2=O)cc1 (stereo not given) do in these assays?
697 NFkB inh: inactive; UPR XBP1 act: inactive; Jurkat NFkB inh: inactive; UPR CHOP act: inactive

Results for COc1ccc2[nH]c(C)c(CCN(Cc3cccs3)C(=S)Nc3ccc(F)cc3)c2c1 ?
697 NFkB inh: inactive; UPR XBP1 act: inactive; Jurkat NFkB inh: inactive; UPR CHOP act: inactive; CHOP inh: 78

What do the screens show for `CC1CCN(C(=O)c2cc(S(=O)(=O)N3CCOCC3)ccc2N2CCCC2)CC1`?
697 NFkB inh: inactive; UPR XBP1 act: inactive; Jurkat NFkB inh: inactive; UPR CHOP act: inactive

How did COc1ccc(N2CCN(CC(=O)Nc3ccccc3C(=O)NCc3ccccc3)CC2)cc1 do in these assays?
697 NFkB inh: inactive; UPR XBP1 act: inactive; Jurkat NFkB inh: inactive; UPR CHOP act: inactive

What do the screens show for `O=C(COc1ccc(Cl)cc1)NCCSCc1cccc(Cl)c1`?
697 NFkB inh: inactive; UPR XBP1 act: inactive; Jurkat NFkB inh: inactive; UPR CHOP act: inactive; CHOP inh: 83

How did O=C(CCS(=O)(=O)c1ccccc1)Nc1cccc(-c2nc3ccccc3s2)c1 do in these assays?
697 NFkB inh: inactive; UPR XBP1 act: inactive; Jurkat NFkB inh: inactive; UPR CHOP act: inactive; CHOP inh: inactive

Results for O=C(CCN1C(=O)C2C3C=CC(C3)C2C1=O)Nc1ccc2c(c1)OCO2 (stereo not given) ?
697 NFkB inh: inactive; UPR XBP1 act: inactive; Jurkat NFkB inh: inactive; UPR CHOP act: inactive; CHOP inh: inactive

How did O=C(CN1CCCC1c1cccs1)N1CCN(S(=O)(=O)c2cccc(F)c2)CC1 (stereo not given) do in these assays?
697 NFkB inh: inactive; UPR XBP1 act: inactive; Jurkat NFkB inh: inactive; UPR CHOP act: inactive

What do the screens show for `Cc1cc(NC(=O)CN(C)S(=O)(=O)c2cccc(Cl)c2)no1`?
697 NFkB inh: inactive; UPR XBP1 act: inactive; Jurkat NFkB inh: inactive; UPR CHOP act: inactive; CHOP inh: inactive

What do the screens show for `CCNc1nc(NC(C)C)nc(N(C#N)CCOc2ccc(Cl)cc2Cl)n1`?
697 NFkB inh: inactive; UPR XBP1 act: inactive; Jurkat NFkB inh: inactive; UPR CHOP act: inactive; CHOP inh: 76

Results for CCOC(=O)c1cc2c(nc1C)-c1cc(Cl)cc(Cl)c1OC2O (stereo not given) ?
697 NFkB inh: inactive; UPR XBP1 act: inactive; Jurkat NFkB inh: inactive; UPR CHOP act: inactive; CHOP inh: 89

Results for CCOC(=O)C(C)On1c(-c2ccc(Cl)cc2)nc2ccc([N+](=O)[O-])cc21 (stereo not given) ?
697 NFkB inh: inactive; UPR XBP1 act: inactive; Jurkat NFkB inh: inactive; UPR CHOP act: inactive; CHOP inh: 71.8

What do the screens show for `C=CCN=C1NN=C(c2cc(C)n(CC=C)c2C)CS1`?
697 NFkB inh: inactive; UPR XBP1 act: inactive; Jurkat NFkB inh: inactive; UPR CHOP act: inactive; CHOP inh: 93

How did Cc1ccc(NC(=O)NC(=O)CSc2nnc(-c3ccc(Cl)cc3Cl)n2N)c(C)c1 do in these assays?
697 NFkB inh: inactive; UPR XBP1 act: inactive; Jurkat NFkB inh: inactive; UPR CHOP act: inactive; CHOP inh: inactive

How did C/C(=N\NC(=O)c1n[nH]c2c1CCC2)c1cccs1 do in these assays?
697 NFkB inh: inactive; UPR XBP1 act: inactive; Jurkat NFkB inh: inactive; UPR CHOP act: inactive; CHOP inh: 85.7

How did CC1(C)CC(=O)C=C(NC2=CC3OC(c4ccccc4)OCC3OC2=O)C1 (stereo not given) do in these assays?
697 NFkB inh: inactive; UPR XBP1 act: inactive; Jurkat NFkB inh: inactive; UPR CHOP act: inactive; CHOP inh: 103

Results for CCCc1ccc(C(=O)N2CCN(c3ccccc3OCC)CC2)cc1 ?
697 NFkB inh: inactive; UPR XBP1 act: inactive; Jurkat NFkB inh: inactive; UPR CHOP act: inactive; CHOP inh: 71

How did O=C(Cn1cc2c(n1)CCCC2)NC1CCN(Cc2ccccc2)CC1 do in these assays?
697 NFkB inh: inactive; UPR XBP1 act: inactive; Jurkat NFkB inh: inactive; UPR CHOP act: inactive; CHOP inh: 82

Results for COc1ccc(CC2=C(O)c3ccccc3C(=O)C2=O)cc1 ?
697 NFkB inh: inactive; UPR XBP1 act: inactive; Jurkat NFkB inh: inactive; UPR CHOP act: inactive

Results for C=C(C)c1cccc(C(C)(C)NC(=O)Nc2ccc(Cl)cn2)c1 ?
697 NFkB inh: inactive; UPR XBP1 act: inactive; Jurkat NFkB inh: inactive; UPR CHOP act: inactive; CHOP inh: 77.8

Results for Cc1cccc(C)c1OCCn1nc(C(=O)O)c2ccccc2c1=O ?
697 NFkB inh: inactive; UPR XBP1 act: inactive; Jurkat NFkB inh: inactive; UPR CHOP act: inactive; CHOP inh: 72

How did Cc1sc(NC(=O)c2oc3ccccc3c2C)c(C#N)c1C do in these assays?
697 NFkB inh: inactive; UPR XBP1 act: inactive; Jurkat NFkB inh: inactive; UPR CHOP act: inactive; CHOP inh: inactive

How did O=[N+]([O-])c1ccc(O)c(/C=N\N=C2c3ccccc3-c3ccccc32)c1 do in these assays?
697 NFkB inh: inactive; UPR XBP1 act: inactive; Jurkat NFkB inh: inactive; UPR CHOP act: inactive; CHOP inh: 79

What do the screens show for `CCOC(=O)C1CCN(C(=O)CSc2cc(=O)n(CC)c3ccccc23)CC1`?
697 NFkB inh: inactive; UPR XBP1 act: inactive; Jurkat NFkB inh: inactive; UPR CHOP act: inactive; CHOP inh: inactive

Results for Cc1coc(C)c1C(=O)Nc1ccc2ccccc2c1 ?
697 NFkB inh: inactive; UPR XBP1 act: inactive; Jurkat NFkB inh: inactive; UPR CHOP act: inactive

What do the screens show for `COc1cc(NC(=O)c2csc3c2CCCC3)ncn1`?
697 NFkB inh: inactive; UPR XBP1 act: inactive; Jurkat NFkB inh: inactive; UPR CHOP act: inactive; CHOP inh: 72

What do the screens show for `COc1ccc(N2CC(O)=C(c3nc(-c4ccc(Br)cc4)cs3)C2=N)cc1`?
697 NFkB inh: inactive; UPR XBP1 act: 58; Jurkat NFkB inh: inactive; UPR CHOP act: inactive; CHOP inh: inactive

Results for COn1c(-c2ccc(Cl)cc2)nc2ccc(Cl)cc21 ?
697 NFkB inh: inactive; UPR XBP1 act: inactive; Jurkat NFkB inh: inactive; UPR CHOP act: inactive; CHOP inh: 74.1

What do the screens show for `COc1cc(NC(=O)Cn2nc(C(F)(F)F)c(Br)c2C)cc([N+](=O)[O-])c1`?
697 NFkB inh: inactive; UPR XBP1 act: inactive; Jurkat NFkB inh: inactive; UPR CHOP act: inactive; CHOP inh: 94.4

How did Cc1ccc(C(C(=O)NCc2ccco2)N(C(=O)CNC(=O)c2cccs2)c2ccc(C)cc2)cc1 (stereo not given) do in these assays?
697 NFkB inh: inactive; UPR XBP1 act: inactive; Jurkat NFkB inh: inactive; UPR CHOP act: inactive; CHOP inh: inactive

Results for CSc1ccccc1OCc1cc(C(=O)N2CCC[C@H]2C(N)=O)no1 ?
697 NFkB inh: inactive; UPR XBP1 act: inactive; Jurkat NFkB inh: inactive; UPR CHOP act: inactive

Results for Cc1ccc(-c2nn(-c3ccccc3)cc2/C=N/NS(=O)(=O)c2ccccc2)cc1 ?
697 NFkB inh: inactive; UPR XBP1 act: inactive; Jurkat NFkB inh: inactive; UPR CHOP act: inactive; CHOP inh: inactive
